Active and inactive are the calls of the source. The calls are words filed in the database; no cut-off is given here.
Assays:
HCT-116 [1] = test: Cytotoxicity against human HCT116 cells at 1.25 to 20 uM after 96 hrs by MTT assay; type: functional, cell-based
In short: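 HCT116 cells in DMEM with 10% FBS, seeded at 4 × 10^3 per well and left overnight at 37 °C. Treated in 1% FBS–DMEM for 96 h, then MTT for 3 h. Formazan dissolved in DMSO, absorbance read at 570 nm. DMSO vehicle control. Two independent assays, mean ± SD.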

Cancer cell lines [2] = test: Antitumor activity against human HCT116 cells xenografted in 48 hpf zebrafish embryo assessed as inhibition of cancer cell proliferation at 80 uM treated for 4 days; type: functional, cell-based
In short: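 HCT116 cells labelled with 2 μg/mL DiI were injected into the yolk sac of 48 hpf embryos. Embryos were held singly in E3 without methylene blue with compound (80 μM), 10 μM API-H7 as positive control or DMSO, at 31 °C for 96 h, 8 per group. Larvae were dissociated with collagenase/dispase for 2 h at 37 °C, fixed in paraformaldehyde, and fluorescent cells counted by microscopy. Two independent assays.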

HCT-116 [3] = test: Induction of apoptosis in human HCT116 cells assessed as PARP cleavage at 20 uM after 72 hrs by immunoblotting; type: functional, cell-based
In short: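 HCT116 cells were treated with 20 μM compound for 72 h and lysed in ice-cold buffer with PMSF and protease inhibitors. Protein in the cleared supernatant was measured by BCA, and PARP cleavage was detected by western blot with actin as reference.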

Danio rerio [4] = species on record: Danio rerio; test: Teratogenic effect in zebrafish assessed as delayed hatching at 160 uM after 72 hrs by microscopy; type: organism-based; details: in vivo
In short: (§1)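 Fertilized eggs were exposed from the eight-cell stage, 8 per well, at 31 °C for 72 h. Development, malformations and survival were then recorded by microscopy.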

Danio rerio [5] = species on record: Danio rerio; test: Teratogenic effect in zebrafish assessed as skeletal deformities at 160 uM after 72 hrs by microscopy; type: organism-based; details: in vivo; in short: as §1
Danio rerio [6] = species on record: Danio rerio; test: Teratogenic effect in zebrafish assessed as abnormal heart at 160 uM after 72 hrs by microscopy; type: organism-based; details: in vivo; in short: as §1
Danio rerio [7] = species on record: Danio rerio; test: Teratogenic effect in zebrafish assessed as abnormal head at 160 uM after 72 hrs by microscopy; type: organism-based; details: in vivo; in short: as §1
Danio rerio [8] = species on record: Danio rerio; test: Teratogenic effect in zebrafish assessed as slow heartbeat at 160 uM after 72 hrs by microscopy; type: organism-based; details: in vivo; in short: as §1
Danio rerio [9] = test: Teratogenic effect in zebrafish assessed as heart sac edema at 160 uM after 72 hrs by microscopy; type: organism-based; details: in vivo; in short: as §1
Danio rerio [10] = species on record: Danio rerio; test: Teratogenic effect in zebrafish assessed as abnormal development of yolk sac at 160 uM after 72 hrs by microscopy; type: toxicity, organism-based; details: in vivo; in short: as §1
Danio rerio [11] = species on record: Danio rerio; test: Teratogenic effect in zebrafish assessed as developmental toxicity at 40 to 80 uM after 72 hrs by microscopy; type: organism-based; details: in vivo; in short: as §1
Cancer cell lines [12] = test: Antitumor activity against human HCT116 cells xenografted in 48 hpf zebrafish embryo assessed as inhibition of cancer cell proliferation compound treated for 4 days; type: functional, cell-based
beta-glucosidase = test: (§2) Drug metabolism assessed as zebrafish intestinal beta-glucosidase-mediated deglycosylation of compound at 80 uM after 2.5 hrs by resorufin-beta-D-glucopyranoside-based fluorescence assay; type: ADME, Danio rerio; details: zebrafish intestinal beta-glucosidase, probe resorufin-beta-D-glucopyranoside, read-out: Drug metabolism
In short: (§3)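 Larvae at 7 dpf (24 per well) were incubated in E3 without methylene blue with Res-β-Glc probe at 400 μM, with or without 80 μM compound, for 2.5 h at 31 °C, then washed. Larvae showing reduced fluorescence against probe-alone larvae were counted by microscopy (n = 3, SD). Lysates were also read at ex 570/em 610 nm.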

[13] = Drug metabolism assessed as zebrafish intestinal beta-glucosidase-mediated formation of quercetin after 2.5 hrs by resorufin-beta-D-glucopyranoside-based fluorescence assay; type: ADME, Danio rerio; in short: as §3
[14] = Drug metabolism assessed as zebrafish intestinal beta-glucosidase-mediated formation of quercetin at 80 uM after 2.5 hrs by resorufin-beta-D-glucopyranoside-based fluorescence assay; type: ADME, Danio rerio; in short: as §3
[15] = as §2; type: ADME, Danio rerio; details: 2.5 h, 80 µM; in short: as §3

Structure (SMILES)	Activity (HCT-116 [1])	Activity (Cancer cell lines [2])	Activity (HCT-116 [3])	Activity (Danio rerio [4])	Activity (Danio rerio [5])	Activity (Danio rerio [6])	Activity (Danio rerio [7])	Activity (Danio rerio [8])	Activity (Danio rerio [9])	Activity (Danio rerio [10])	Activity (Danio rerio [11])	Activity (Cancer cell lines [12])	metabolised at 2.5 h, 80 µM (beta-glucosidase)	Drug metabolism [13]	Drug metabolism [14]	Drug metabolism [15]
C[C@@H]1O[C@@H](Oc2c(-c3ccc(O)c(O)c3)oc3cc(O)cc(O)c3c2=O)[C@H](O)[C@H](O)[C@H]1O	Active	inactive	–	–	–	–	–	–	–	–	–	–	–	–	–	–
O=c1c(O[C@@H]2O[C@H](CO)[C@H](O)[C@H](O)[C@H]2O)c(-c2ccc(O)c(O)c2)oc2cc(O)cc(O)c12	Active	inactive	–	–	–	–	–	–	–	–	–	–	–	–	–	–
O=c1c(O[C@@H]2O[C@H](CO)[C@@H](O)[C@H](O)[C@H]2O)c(-c2ccc(O)c(O)c2)oc2cc(O)cc(O)c12 [ISOQUERCETIN]	Active	Active	Active	Non-toxic	Non-toxic	Non-toxic	Non-toxic	Non-toxic	Non-toxic	Non-toxic	Non-toxic	Dose-dependent effect	57%	Dose-dependent effect	metabolite_detected	–
O=c1c(O)c(-c2ccc(O)c(O)c2)oc2cc(O)cc(O)c12 [QUERCETIN]	Active	Active	Active	Non-toxic	Non-toxic	Non-toxic	Non-toxic	Non-toxic	Non-toxic	Non-toxic	Non-toxic	–	–	–	–	metabolite_notdetected
O=c1c(O)c(-c2ccc(O[C@@H]3O[C@H](CO)[C@@H](O)[C@H](O)[C@H]3O)c(O)c2)oc2cc(O)cc(O)c12 [SPIRAEOSIDE]	Active	inactive	Active	31.25%	31.25%	31.25%	31.25%	31.25%	31.25%	31.25%	Non-toxic	–	45%	–	–	–

Reference: ChEMBL document CHEMBL3351339, “Delineation of the role of glycosylation in the cytotoxic properties of quercetin using novel assays in living vertebrates” (J Nat Prod, 2014)
